Source: ChEMBL document CHEMBL2346554, “Extreme multidrug resistant HIV-1 protease with 20 mutations is resistant to novel protease inhibitors with P1'-pyrrolidinone or P2-tris-tetrahydrofuran” (J Med Chem, 2013)
Calls of active or inactive are those of the source. The rule behind the calls is not given here.

Experiments:
[1] = test system: Human immunodeficiency virus type 1 protease (Human immunodeficiency virus 1), Q72874 [Q7K,L10F,I13V,I15V,D30V,V32I,L33F,E35D,M36I,S37N,I47V,I54L,Q58E,I62V,L63P,A71V,I84V,N88D,L89T,L90M]; assay: Binding affinity to HIV1 protease Q7K, L10F, I13V, I15V, D30V, V32I, L33F, E35D, M36I, S37N, I47V, I54L, Q58E, I62V, L63P, A71V, I84V, N88D, L89T, L90M mutant expressed in Escherichia coli BL21 (DE3) assessed as association constant by isothermal titration calorimetric analysis
Outline: (§1)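 PR20 (1.8−2.15 mg/mL in 12 mM HCl) was folded by adding 5 mM sodium acetate pH 6, then 100 mM sodium acetate pH 5, and centrifuged. It was titrated in the ITC cell with inhibitor at ~10-fold the PR20 concentration, in matching buffer. Inhibitor concentration was estimated from the fitted N at known PR20, assuming 1:1 binding. KL = 1/KA.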

[2] = target: Protease (Human immunodeficiency virus 1) (UniProt Q9YQ12); conditions: 0.5 to 8 uM
[3] = test system: Human immunodeficiency virus type 1 protease (Human immunodeficiency virus 1), Q72874 [Q7K,L10F,I13V,I15V,D30V,V32I,L33F,E35D,M36I,S37N,I47V,I54L,Q58E,I62V,L63P,A71V,I84V,N88D,L89T,L90M]; assay: Binding affinity to HIV1 protease Q7K, L10F, I13V, I15V, D30V, V32I, L33F, E35D, M36I, S37N, I47V, I54L, Q58E, I62V, L63P, A71V, I84V, N88D, L89T, L90M mutant expressed in Escherichia coli BL21 (DE3) assessed as dissociation constant by isothermal titration calorimetric analysis; outline: as §1
[4] = test system: Human immunodeficiency virus type 1 protease (Human immunodeficiency virus 1), Q72874 [Q7K,L10F,I13V,I15V,D30V,V32I,L33F,E35D,M36I,S37N,I47V,I54L,Q58E,I62V,L63P,A71V,I84V,N88D,L89T,L90M]; assay: Inhibition of transferrin receptor-fused HIV1 protease Q7K, L10F, I13V, I15V, D30V, V32I, L33F, E35D, M36I, S37N, I47V, I54L, Q58E, I62V, L63P, A71V, I84V, N88D, L89T, L90M mutant autoprocessing expressed in Escherichia coli at 100 to 150 uM by SDS-PAGE analysis
[5] = target: Protease (Human immunodeficiency virus 1) (UniProt Q9YQ12); assay: Inhibition of HIV1 protease dimerization transfected in COS7 cells relative to darunavir; assay type: cell-based; conditions: COS-7
[6] = test system: Human immunodeficiency virus type 1 protease (Human immunodeficiency virus 1), Q72874 [Q7K,L10F,I13V,I15V,D30V,V32I,L33F,E35D,M36I,S37N,I47V,I54L,Q58E,I62V,L63P,A71V,I84V,N88D,L89T,L90M]; assay: Ratio of amprenavir dissociation constant K to compound dissociation constant K for HIV1 protease Q7K, L10F, I13V, I15V, D30V, V32I, L33F, E35D, M36I, S37N, I47V, I54L, Q58E, I62V, L63P, A71V, I84V, N88D, L89T, L90M mutant
[7] = test system: Human immunodeficiency virus type 1 protease (Human immunodeficiency virus 1), Q72874 [Q7K,L10F,I13V,I15V,D30V,V32I,L33F,E35D,M36I,S37N,I47V,I54L,Q58E,I62V,L63P,A71V,I84V,N88D,L89T,L90M]; assay: Inhibition of transferrin receptor-fused HIV1 protease Q7K, L10F, I13V, I15V, D30V, V32I, L33F, E35D, M36I, S37N, I47V, I54L, Q58E, I62V, L63P, A71V, I84V, N88D, L89T, L90M mutant autoprocessing expressed in Escherichia coli up to 100 uM by SDS-PAGE analysis
Outline: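 TFR-fused PR20 precursor was expressed in E. coli cultures grown with increasing inhibitor in the medium, up to 100 μM. The protein was partially purified, and autoprocessing was assessed by SDS-PAGE against wild-type TFR-PR with inhibitor.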

| SMILES | K [1] | inhibition [2] | K [3] | inhibition [4] | fold change (FC) [5] | Ratio [6] | inhibition [7] |
| --- | --- | --- | --- | --- | --- | --- | --- |
| CC(C)CN(C[C@@H](O)[C@H](Cc1ccccc1)NC(=O)O[C@H]1CO[C@H]2OCC[C@H]21)S(=O)(=O)c1ccc(N)cc1 | 24.5 ×10⁶ /M | Active | 41 nM | inactive |  |  |  |
| CC(C)CN(C[C@@H](O)[C@H](Cc1ccccc1)NC(=O)O[C@H]1CCOC1)S(=O)(=O)c1ccc(N)cc1 | 5.61 ×10⁶ /M |  | 178 nM | inactive |  |  |  |
| COc1ccc(S(=O)(=O)N(CC(C)C)C[C@@H](O)[C@H](Cc2ccccc2)NC(=O)O[C@H]2CO[C@H]3O[C@@H]4OCC[C@@H]4[C@H]32)cc1 | 25.3 ×10⁶ /M |  | 39.5 nM |  | 10 | 4.5 | inactive |
| COc1ccc(S(=O)(=O)N(C[C@H]2CCC(=O)N2)C[C@@H](O)[C@H](Cc2ccccc2)NC(=O)O[C@@H]2C[C@@H]3CCO[C@@H]3C2)cc1 | 1.04 ×10⁶ /M |  | 960 nM |  |  |  | inactive |
